# Source: ChEMBL document CHEMBL4834423, “Discovery of AG-270, a First-in-Class Oral MAT2A Inhibitor for the Treatment of Tumors with Homozygous MTAP Deletion” (J Med Chem, 2021)
# What was measured:
# KP-4 [1] = assay: Anticancer activity in MTAP-null human KP-4 cells xenografted mouse model assessed as inhibition of SAM production at 30 mg/kg, po qd treated for 38 days relative to control; format: functional; details: KP-4, po, 912 h, time 38 day
# Outline: (§1)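 Subcutaneous KP4 MTAP-null xenograft mice, 12 per arm (60 animals), dosed orally once daily on days 24−38 at 10−200 mg/kg. Tumor SAM levels and plasma compound exposure were monitored; plasma sampled up to 24 h after the last dose. Mean tumor volume and body weight change were tracked; error bars are SEM.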
# KP-4 [2] = assay: Anticancer activity in MTAP-null human KP-4 cells xenografted mouse model assessed as tumor growth inhibition at 100 mg/kg, po qd treated for 38 days relative to control; format: functional; details: KP-4, po, 912 h, time 38 day, read-out: TGI; outline: as §1
# HCT-116 [3] = assay: Anticancer activity in MTAP-null human HCT116 cells xenografted mouse model assessed as tumor growth inhibition at 10 mg/kg, po qd treated for 38 days relative to control; format: functional; details: HCT-116, po, 912 h, time 38 day, read-out: TGI
# Cytochrome P450 3A4 [4] = molecular target: T1, Cytochrome P450 3A4 (Homo sapiens, UniProt P08684); assay: Inhibition of CYP3A4 (unknown origin); format: ADME
# [5] = Oral bioavailability in monkey at 5 mg/kg; format: ADME, organism-based, Macaca mulatta; details: rhesus monkey, in vivo
# [6] = Protein binding in mouse plasma assessed as unbound fraction; format: ADME, cell-free
# [7] = Solubility of compound at pH 2; format: physicochemical; details: buffer
# HCT-116 [8] = assay: cells; details: Homo sapiens, HCT-116, 96 h
# Cytochrome P450 3A4 [9] = molecular target: T1, Cytochrome P450 3A4; assay: Inhibition of CYP3A4 (unknown origin) assessed as inactivation relative to control; format: ADME
# Cytochrome P450 2C19 [10] = molecular target: T2, Cytochrome P450 2C19 (Homo sapiens, UniProt P33261); assay: Inhibition of CYP2C19 (unknown origin); format: ADME
# KP-4 [11] = assay: Anticancer activity in MTAP-null human KP-4 cells xenografted mouse model assessed as inhibition of SAM production at 10 mg/kg, po qd treated for 38 days relative to control; format: functional; details: KP-4, po, 912 h, time 38 day; outline: as §1
# KP-4 [12] = assay: Anticancer activity in MTAP-null human KP-4 cells xenografted mouse model assessed as tumor growth inhibition at 30 mg/kg, po qd treated for 38 days relative to control; format: functional; details: KP-4, po, 912 h, time 38 day, read-out: TGI; outline: as §1
# [13] = Protein binding in rat plasma assessed as unbound fraction; format: ADME, cell-free
# Cytochrome P450 2D6 [14] = molecular target: T3, Cytochrome P450 2D6 (Homo sapiens, UniProt P10635); assay: Inhibition of CYP2D6 (unknown origin) assessed as inactivation relative to control; format: ADME
# cells = details: Homo sapiens, HCT-116, 72 h
# KP-4 [15] = assay: Anticancer activity in MTAP-null human KP-4 cells xenografted mouse model assessed as inhibition of SAM production at 200 mg/kg, po qd treated for 38 days relative to control; format: functional; details: KP-4, po, 912 h, time 38 day; outline: as §1
# PXR (NR1I2) = molecular target: T4, PXR (NR1I2) (Homo sapiens, UniProt O75469); assay: Transactivation of PXR in human HepG2 cells relative to rifampicin; format: cell-based; details: read-out: Activity
# T4 sequence (O75469 whole entry): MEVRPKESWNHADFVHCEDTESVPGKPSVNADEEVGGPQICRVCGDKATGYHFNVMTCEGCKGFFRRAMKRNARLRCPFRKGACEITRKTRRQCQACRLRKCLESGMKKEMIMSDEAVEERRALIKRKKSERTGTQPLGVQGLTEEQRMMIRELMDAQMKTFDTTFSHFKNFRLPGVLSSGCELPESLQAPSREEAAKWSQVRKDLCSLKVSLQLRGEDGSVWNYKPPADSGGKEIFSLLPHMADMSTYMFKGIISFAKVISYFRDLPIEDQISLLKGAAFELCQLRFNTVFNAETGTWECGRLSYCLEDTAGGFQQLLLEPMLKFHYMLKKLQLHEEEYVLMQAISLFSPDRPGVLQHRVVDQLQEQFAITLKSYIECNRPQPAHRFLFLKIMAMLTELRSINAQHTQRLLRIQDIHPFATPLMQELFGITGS
# [16] = Toxicity in MTAP-null human KP-4 cells xenografted mouse model assessed as body weight change at 10 to 200 mg/kg, po qd treated for 38 days; format: organism-based; details: in vivo, 912 h, dose 10-200 mg/kg, time 38 day; outline: as §1
# [17] = Oral bioavailability in dog at 5 mg/kg; format: ADME, organism-based, Canis lupus familiaris; details: in vivo
# Cytochrome P450 2D6 [18] = molecular target: T3, Cytochrome P450 2D6; assay: Inhibition of CYP2D6 (unknown origin); format: ADME
# [19] = Oral bioavailability in rat at 5 mg/kg; format: ADME, organism-based; details: in vivo
# Cytochrome P450 2C19 [20] = molecular target: T2, Cytochrome P450 2C19; assay: Inhibition of CYP2C19 (unknown origin) assessed as inactivation relative to control; format: ADME
# Cytochrome P450 2C9 [21] = molecular target: T5, Cytochrome P450 2C9 (Homo sapiens, UniProt P11712); assay: Inhibition of CYP2C9 (unknown origin) assessed as inactivation relative to control; format: ADME
# KP-4 [22] = assay: Anticancer activity in MTAP-null human KP-4 cells xenografted mouse model assessed as inhibition of SAM production at 100 mg/kg, po qd treated for 38 days relative to control; format: functional; details: KP-4, po, 912 h, time 38 day; outline: as §1
# Cytochrome P450 2C9 [23] = molecular target: T5, Cytochrome P450 2C9; assay: Inhibition of CYP2C9 (unknown origin); format: ADME
# KP-4 [24] = assay: Anticancer activity in MTAP-null human KP-4 cells xenografted mouse model assessed as tumor growth inhibition at 200 mg/kg, po qd treated for 38 days relative to control; format: functional; details: KP-4, po, 912 h, time 38 day, read-out: TGI; outline: as §1
# [25] = Solubility of compound at pH 7.4; format: physicochemical; details: buffer
# [26] = molecular target: S-adenosylmethionine synthase isoform type-2 (Homo sapiens, UniProt P31153); assay: Inhibition of recombinant human MAT2A expressed in baculovirus infected Sf9 cells assessed as S-adenosyl methionine production using L-methionine as substrate incubated for 60 mins followed by substrate addition and measured after 60 mins relative to control; set-up: concentration or dose not given beside the values
# [27] = Protein binding in human plasma assessed as unbound fraction; format: ADME, cell-free
# Cytochrome P450 2B6 = molecular target: T6, Cytochrome P450 2B6 (Homo sapiens, UniProt P20813); assay: Inhibition of CYP2B6 (unknown origin) assessed as inactivation relative to control; format: ADME
# T6 sequence (P20813 whole entry): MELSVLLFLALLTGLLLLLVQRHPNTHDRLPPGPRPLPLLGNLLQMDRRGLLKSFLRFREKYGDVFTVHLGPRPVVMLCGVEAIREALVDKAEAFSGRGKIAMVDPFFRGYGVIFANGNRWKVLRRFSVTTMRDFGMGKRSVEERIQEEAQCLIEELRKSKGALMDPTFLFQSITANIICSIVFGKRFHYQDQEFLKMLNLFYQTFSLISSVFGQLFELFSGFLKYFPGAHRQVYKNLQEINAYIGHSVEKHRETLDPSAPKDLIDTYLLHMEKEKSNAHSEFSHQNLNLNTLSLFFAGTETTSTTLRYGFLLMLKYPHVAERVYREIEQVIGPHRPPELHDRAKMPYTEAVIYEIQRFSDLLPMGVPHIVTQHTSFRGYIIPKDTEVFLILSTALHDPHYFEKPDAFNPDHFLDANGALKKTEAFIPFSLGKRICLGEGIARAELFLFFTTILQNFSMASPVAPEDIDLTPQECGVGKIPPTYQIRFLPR
# KP-4 [28] = assay: Anticancer activity in MTAP-null human KP-4 cells xenografted mouse model assessed as tumor growth inhibition at 10 mg/kg, po qd treated for 38 days relative to control; format: functional; details: KP-4, po, 912 h, time 38 day, read-out: TGI; outline: as §1
# T3 sequence (P10635 whole entry): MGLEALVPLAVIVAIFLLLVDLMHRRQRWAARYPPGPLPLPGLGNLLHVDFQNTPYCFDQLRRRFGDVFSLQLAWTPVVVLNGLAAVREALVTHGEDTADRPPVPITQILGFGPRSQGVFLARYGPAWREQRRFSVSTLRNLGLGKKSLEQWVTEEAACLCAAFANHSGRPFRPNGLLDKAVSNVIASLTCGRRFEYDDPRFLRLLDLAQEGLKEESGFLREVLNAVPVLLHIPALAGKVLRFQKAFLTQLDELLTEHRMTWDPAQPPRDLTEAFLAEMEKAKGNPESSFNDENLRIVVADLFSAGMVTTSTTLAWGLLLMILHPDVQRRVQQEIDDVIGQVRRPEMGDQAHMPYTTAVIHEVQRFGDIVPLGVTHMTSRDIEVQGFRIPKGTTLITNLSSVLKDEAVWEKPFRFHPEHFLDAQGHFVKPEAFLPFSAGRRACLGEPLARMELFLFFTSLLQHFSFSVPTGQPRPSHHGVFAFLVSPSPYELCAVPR
# T1 sequence (P08684 whole entry): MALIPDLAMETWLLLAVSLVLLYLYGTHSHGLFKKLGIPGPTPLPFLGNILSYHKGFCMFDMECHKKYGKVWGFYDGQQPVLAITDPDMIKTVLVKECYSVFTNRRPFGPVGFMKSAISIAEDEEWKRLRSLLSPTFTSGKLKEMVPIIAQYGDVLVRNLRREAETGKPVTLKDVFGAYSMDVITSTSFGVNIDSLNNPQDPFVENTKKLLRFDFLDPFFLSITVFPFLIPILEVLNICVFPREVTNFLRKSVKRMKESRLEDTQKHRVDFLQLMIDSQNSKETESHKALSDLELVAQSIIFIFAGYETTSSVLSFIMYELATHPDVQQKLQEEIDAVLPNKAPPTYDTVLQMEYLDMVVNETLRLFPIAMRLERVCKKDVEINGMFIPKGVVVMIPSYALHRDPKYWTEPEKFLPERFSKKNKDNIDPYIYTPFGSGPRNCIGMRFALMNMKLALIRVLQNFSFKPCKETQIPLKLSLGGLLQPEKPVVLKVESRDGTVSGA
# T2 sequence (P33261 whole entry): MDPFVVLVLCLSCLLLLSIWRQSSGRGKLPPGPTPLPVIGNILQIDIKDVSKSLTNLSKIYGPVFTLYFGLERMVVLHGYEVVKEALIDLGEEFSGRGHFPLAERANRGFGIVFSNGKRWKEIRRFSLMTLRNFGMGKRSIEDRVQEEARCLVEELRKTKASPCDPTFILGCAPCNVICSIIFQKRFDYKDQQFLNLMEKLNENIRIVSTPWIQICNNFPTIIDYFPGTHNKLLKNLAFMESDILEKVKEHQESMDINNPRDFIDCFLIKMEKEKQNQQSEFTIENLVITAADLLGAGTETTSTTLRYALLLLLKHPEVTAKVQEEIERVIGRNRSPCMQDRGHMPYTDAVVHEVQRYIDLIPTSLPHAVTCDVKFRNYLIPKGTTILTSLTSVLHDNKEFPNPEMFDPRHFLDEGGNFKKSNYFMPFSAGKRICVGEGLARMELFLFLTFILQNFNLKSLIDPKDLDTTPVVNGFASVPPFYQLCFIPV
# T5 sequence (P11712 whole entry): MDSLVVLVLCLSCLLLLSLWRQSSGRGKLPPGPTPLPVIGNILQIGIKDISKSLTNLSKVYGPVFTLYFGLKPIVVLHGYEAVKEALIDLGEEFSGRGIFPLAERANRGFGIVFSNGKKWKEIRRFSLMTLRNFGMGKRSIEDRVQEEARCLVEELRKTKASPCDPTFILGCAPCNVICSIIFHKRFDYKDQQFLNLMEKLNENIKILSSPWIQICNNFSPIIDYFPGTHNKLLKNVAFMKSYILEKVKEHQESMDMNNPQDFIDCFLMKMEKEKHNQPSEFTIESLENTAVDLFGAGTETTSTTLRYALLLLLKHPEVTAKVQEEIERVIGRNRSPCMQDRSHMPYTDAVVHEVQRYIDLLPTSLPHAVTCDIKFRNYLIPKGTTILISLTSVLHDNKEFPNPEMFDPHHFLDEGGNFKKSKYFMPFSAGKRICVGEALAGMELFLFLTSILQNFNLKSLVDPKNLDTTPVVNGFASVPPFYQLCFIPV
# Chain of S-adenosylmethionine synthase isoform type-2 (P31153 whole entry, looked up, canonical isoform): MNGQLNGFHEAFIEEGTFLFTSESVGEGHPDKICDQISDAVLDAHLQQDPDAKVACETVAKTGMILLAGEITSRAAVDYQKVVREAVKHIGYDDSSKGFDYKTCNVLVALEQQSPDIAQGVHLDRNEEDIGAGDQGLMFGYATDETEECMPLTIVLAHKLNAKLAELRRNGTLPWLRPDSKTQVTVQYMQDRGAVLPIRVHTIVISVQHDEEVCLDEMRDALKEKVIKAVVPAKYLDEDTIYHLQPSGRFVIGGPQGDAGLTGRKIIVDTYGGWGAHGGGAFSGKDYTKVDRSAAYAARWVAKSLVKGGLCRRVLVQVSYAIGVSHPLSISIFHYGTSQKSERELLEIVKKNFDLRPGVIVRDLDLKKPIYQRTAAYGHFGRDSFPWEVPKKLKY
compound,measurement,setting,value
COc1ccc(-c2c(Nc3ccccn3)[nH]c3c(C4=CCCCC4)c(-c4ccccc4)nn3c2=O)cc1,inhibition in vivo at 30 mg/kg,KP-4 [1],44.7%
same,inhibition in vivo at 100 mg/kg,KP-4 [2],66%
same,inhibition in vivo at 10 mg/kg,HCT-116 [3],75%
same,IC50,Cytochrome P450 3A4 [4],> 10 µM
same,bioavailability,[5],31%
same,fraction unbound,[6],0.0028
same,solubility,[7],< 0.5 µM
same,IC50,HCT-116 [8],0.257 µM
same,INH,Cytochrome P450 3A4 [9],> 50 µM
same,IC50,Cytochrome P450 2C19 [10],> 10 µM
same,inhibition in vivo at 10 mg/kg,KP-4 [11],33.4%
same,inhibition in vivo at 30 mg/kg,KP-4 [12],48%
same,fraction unbound,[13],0.016
same,INH,Cytochrome P450 2D6 [14],> 50 µM
same,IC50,cells,20 µM
same,inhibition in vivo at 200 mg/kg,KP-4 [15],81.1%
same,Emax,PXR (NR1I2),22%
same,Activity,[16],Non-Toxic
same,bioavailability,[17],48%
same,IC50,Cytochrome P450 2D6 [18],> 10 µM
same,bioavailability,[19],92%
same,INH,Cytochrome P450 2C19 [20],> 50 µM
same,INH,Cytochrome P450 2C9 [21],> 50 µM
same,inhibition in vivo at 100 mg/kg,KP-4 [22],63.5%
same,IC50,Cytochrome P450 2C9 [23],> 10 µM
same,inhibition in vivo at 200 mg/kg,KP-4 [24],67%
same,solubility,[25],< 0.1 µM
same,inhibition,[26],91%
same,fraction unbound,[27],0.015
same,INH,Cytochrome P450 2B6,> 3.6 µM
same,inhibition in vivo at 10 mg/kg,KP-4 [28],36%
